Hits are enriched below; roughly 2.3% of the tested compounds scored in any of these assays.
RAM network inh: blocks the yeast RAM network; S. cerevisiae dse1pr::URA3 reporter, 5-FOA growth OD615, 2 d; analog-sensitive cbk1-as2 kinase mutant strain; 1.8% of 190,000 active; inhibition, % at 50 µM; AID 868;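 active = inhibition above a set limit, 3 SD over mean compound inhibition, cut at about 8.4% in these data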;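 note: 0% = DMSO-only wells with no growth and 100% = 10 µM 1-NA-PP1 full growth; inhibition rescues growth on 5-FOA so higher OD means more RAM inhibition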
Arbovirus inh: arbovirus infection inhibition; arbovirus infection cell-based antiviral screen; inhibition, % at 10 µM; 0.37% of 200,000 active; in the data active = inhibition above about 30%
ABCB1 block: human ABCB1 inhibition, ABCG2 as counter-screen. P08183. CCRF-Adr cells, JC-1 efflux, flow cytometry. inhibition, % at 6.6 µM. 0.067% of 190,000 active. AID 1326; in the data active = inhibition above about 40%;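 note: 0% = vehicle and 100% = reference inhibitor; higher value means more JC-1 retained so stronger ABCB1 efflux block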
ABCG2 inh: inhibitors of human ABCG2 transporter, ABCB1 counter-screen; IgMXP3 cells, JC-1 efflux, flow cytometry; inhibition, % at 6.6 µM; 0.1% of 190,000 active; AID 1325; Q9UNQ0;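 active = inhibition above 80%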;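 note: 0% = DMSO and 100% = nicardipine control wells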
Target sequence (Q9UNQ0 whole entry, looked up): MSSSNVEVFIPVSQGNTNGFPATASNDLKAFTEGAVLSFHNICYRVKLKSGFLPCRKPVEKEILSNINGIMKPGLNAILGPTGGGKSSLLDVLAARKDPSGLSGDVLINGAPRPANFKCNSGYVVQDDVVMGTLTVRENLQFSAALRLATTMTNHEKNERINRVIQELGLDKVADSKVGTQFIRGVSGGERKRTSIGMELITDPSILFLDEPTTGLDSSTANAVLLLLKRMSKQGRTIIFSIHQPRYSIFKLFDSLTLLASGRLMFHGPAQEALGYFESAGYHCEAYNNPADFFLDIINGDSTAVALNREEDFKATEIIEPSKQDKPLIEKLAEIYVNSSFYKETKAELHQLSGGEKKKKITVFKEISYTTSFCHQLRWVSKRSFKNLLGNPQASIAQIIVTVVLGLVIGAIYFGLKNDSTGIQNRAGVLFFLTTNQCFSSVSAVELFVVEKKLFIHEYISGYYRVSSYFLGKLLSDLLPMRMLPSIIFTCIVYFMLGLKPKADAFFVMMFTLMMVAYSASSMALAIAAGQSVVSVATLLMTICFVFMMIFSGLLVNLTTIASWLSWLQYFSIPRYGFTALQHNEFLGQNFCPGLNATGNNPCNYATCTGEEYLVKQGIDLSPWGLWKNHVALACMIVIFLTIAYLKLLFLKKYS
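Incubation: cells with compound and JC-1, 10 min at 25 °C, rotating, no wash / Test system: IgMXP3 (ABCG2) plus far-red-tagged CCRF-Adr (ABCB1) cells / Compound dosing: one concentration, 6.6 µM final / Also added: JC-1 fluorescent substrate / Evaluation: efflux inhibition in percent versus controls / Detection: flow cytometry, 530 nm JC-1 signal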
RAM 5-FOA: restores 5-FOA growth of efflux-deficient yeast. shares compounds with RAM network inh. S. cerevisiae efflux-deficient reporter strain, 5-FOA growth OD615, 2 days. max inhibition, %. 1,200 tested, under 10 active. AID 1305; call rule not given here;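 note: plate controls were vehicle for no effect and reference inhibitor for full effect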
Active calls of the source: *; nt = not tested or not shown.

SMILES	RAM network inh	Arbovirus inh	ABCB1 block	ABCG2 inh	RAM 5-FOA
COCCCNC(=O)/C(C#N)=c1\s/c(=C\c2ccccc2OC(F)F)c(=O)n1CCCOC	3.3	-9.0	3.1	40.6	nt
Cc1ccc(C(c2nnnn2C2CCCC2)N2CCc3ccccc32)cc1 (stereo not drawn)	12.3*	5.8	2.3	10.7	3.7
COc1ccc(C(=O)OCC2CC(c3ccccc3)=NO2)cc1OC (stereo not drawn)	3.5	-0.8	0.7	9.5	nt
COc1ccccc1NC(=O)C1CCCN(c2nc(C)cc(C)n2)C1 (stereo not drawn)	0.7	-8.1	0.8	11.1	nt
O=C(COC(=O)c1ccccc1Nc1ccc(SC(F)F)cc1)NC1CC1	12.5*	26.3	1.1	3.0	2.4
Cc1ccc([N+](=O)[O-])cc1NC(=O)C[n+]1ccccc1	0.7	25.7	0.4	0.6	nt
CCOc1ccc2nc(SCC(=O)c3ccccc3)sc2c1	15.6*	8.8	0.3	2.5	2.1
COc1ccc(CCNC(=O)CSc2cn(Cc3cccc(C)c3)c3ccccc23)cc1OC	6.3	-6.4	13.4	32.1	nt
C=CCOc1cccc(/C=C2\C(=O)N(Cc3ccc(C)cc3)C(C)=C2C(=O)OC)c1	17.8*	9.0	0.3	5.4	4.2
Cc1ccc(S(=O)(=O)/N=C(\N)Nc2nc(C)c3cc(C)c(C)cc3n2)cc1	4.5	5.4	4.2	17.9	nt
COc1ccc(Nc2nc3c(C)cccc3cc2C#N)c(OC)c1	12.2*	-8.6	0.2	2.6	4.7
COc1ccc(N2C(=O)CSC2c2cccs2)cc1 (stereo not drawn)	1.2	6.1	1.3	-0.6	nt
Cc1[nH]c2ccccc2c1/C=N/NS(=O)(=O)c1ccccc1	0.5	8.7	-0.1	2.2	nt
COc1ccc(NC(=O)CSc2nnc(-c3ccccc3)n2Cc2ccco2)c(OC)c1	0.3	-3.0	2.6	5.5	nt
Cc1ccc(COc2ccc(Br)cc2/C=N/O)cc1	4.0	-35.7	-0.2	-0.5	nt
COc1ccc(C2=NN(C(C#N)c3ccc(OC)cc3)C(c3ccccc3)C2)cc1 (stereo not drawn)	14.2*	-8.8	0.1	5.5	1.9
Cc1[nH]n(-c2ncc(-c3ccccc3)s2)c(=O)c1C(c1ccc(Cl)cc1)C(C#N)C#N (stereo not drawn)	12.4*	3.3	-0.9	-4.3	5.2
CC1=C(C(=O)OCc2ccccc2)C(c2ccc3ccccc3c2)NC(=O)N1CCCCCC(=O)O (stereo not drawn)	6.7	23.1	1.0	6.5	nt
Cc1nonc1NC(=O)OC1CCCCC1	1.4	0.5	0.1	0.7	nt
O=C(CSCc1nc2c(nnn2Cc2ccc(F)cc2)c(=O)[nH]1)Nc1cccc(C(F)(F)F)c1	15.7*	0.0	0.7	1.5	1.3
Cc1ccc(C(=O)NCCSCc2ccc(Cl)cc2Cl)cc1[N+](=O)[O-]	14.1*	-27.7	-0.1	1.6	1.4
Nc1nc(-c2ccccc2)c(N=Nc2cccnc2)s1	13.4*	-5.8	0.8	3.2	1.8
COc1cc2c(cc1NC(=O)CSc1nc3cc(Cl)ccc3s1)oc1ccccc12	2.1	-29.9	-0.7	-4.5	nt
Cc1ccc(NN=C2c3ccccc3-c3ccccc32)cc1	14.9*	-0.5	-0.2	3.6	4.6
COc1cccc(C(=O)C2CN(c3ccccc3)CC2c2ccc(Cl)cc2)c1 (stereo not drawn)	14.9*	7.0	0.2	1.6	6.3
SMILES	RAM network inh	Arbovirus inh	ABCB1 block	ABCG2 inh	RAM 5-FOA
O=C1NC2(CCCCC2)Oc2ccccc21	1.1	6.4	0.4	0.4	nt
O=C(COC(=O)c1ccccc1C(=O)c1ccccc1)Nc1ccc(SC(F)F)cc1	13.2*	2.1	1.5	8.8	3.2
O=C(CCCc1ccccc1)Nc1cccc2c1CCCC2	2.4	-0.9	0.5	2.4	nt
COC(=O)c1cn(C(=O)c2ccccc2)c2ccccc12	0.3	-0.3	1.0	9.8	nt
COC(=O)c1ccc(Cn2cnc3ccccc3c2=O)cc1	3.5	-1.9	1.1	11.2	nt
Fc1ccc2nc(Nc3nc4cc5c(cc4s3)OCCO5)sc2c1	4.5	9.6	-1.0	-8.9	nt
COC(=O)Cc1ccc(N(Cc2ccccc2F)S(=O)(=O)c2ccc(C)cc2)cc1	20.0*	11.3	0.1	2.0	2.5
Cc1cccc(C(=O)Nc2cccc(OC(=O)c3cccc(C)c3)c2)c1	13.8*	8.2	0.3	4.4	5.3
C#CCNC(=O)C1=C[C@H](c2csc3ccccc23)C[C@H](OCCCCO)O1	3.9	1.0	0.8	4.4	nt
CCCCNS(=O)(=O)c1ccc(NC(=O)C(Sc2ccccc2)c2ccccc2)cc1 (stereo not drawn)	13.5*	-15.7	-0.6	-0.6	1.3
O=S(=O)(c1ccccc1)N1CCN(c2nc3ccccc3s2)CC1	4.7	0.3	0.1	0.1	nt
CCOc1c(Cl)cc(C(=O)Nc2ccccc2-c2ccccc2)cc1Cl	13.9*	4.0	0.9	6.3	5.2
COc1ccc(CNc2oc(-c3cccc4ccccc34)nc2C#N)cc1	14.9*	10.9	-0.3	17.9	2.6
O=C(CSc1ccc(Cl)cc1Cl)N1CCC(c2nc3ccccc3s2)CC1	13.0*	-21.4	0.5	-0.1	2.0
CCCn1cc(S(=O)(=O)CC(=O)N2CCc3ccccc32)c2ccccc21	6.2	9.4	0.6	1.4	nt
CCOC(=O)N1CCN(CC(=O)Nc2cc(OCC)ccc2OCC)CC1	1.1	-6.3	1.0	29.5	nt
CN(c1cccc(NC(=O)CN(c2ccc(F)cc2)S(C)(=O)=O)c1)S(C)(=O)=O	12.9*	0.4	-0.1	-1.2	3.2
c1csc(-c2csc3ncnc(NCCCN4CCOCC4)c23)c1	0.3	18.0	0.8	2.3	nt
Cc1cccc(Nc2nc(NCc3ccco3)c3ccccc3n2)c1	16.5*	-34.7	-0.1	1.3	0.6
O=C(c1ccc(Cl)cc1[N+](=O)[O-])N(Cc1ccccc1)Cc1ccccc1	12.8*	-1.1	1.3	2.5	2.7
CCCCN(CCCC)S(=O)(=O)c1ccc(NS(=O)(=O)c2ccc(NC(C)=O)cc2)cc1	17.0*	-12.3	-0.1	0.2	2.5
Cc1ccc(/C=C/C(=O)NCc2ccco2)o1	0.7	-7.9	-1.0	-3.4	nt
O=C(NCc1ccccn1)Nc1cccc(NC(=O)NCc2ccccn2)c1	1.1	6.4	0.7	2.0	nt
C(=N\N(c1ccccc1)c1ccccc1)/c1ccc2c(c1)OCO2	14.1*	-7.9	0.6	2.0	7.0
COc1ccc2c(c1)C(C)CC(C)(C)N2C(=O)CSc1nc2ccccc2s1 (stereo not drawn)	13.3*	-14.9	0.7	1.9	4.2
Brc1ccc(-c2csc(N/N=C/c3ccco3)n2)cc1	1.5	24.0	-0.9	4.2	nt
CCc1ccc(OCCCC(=O)NCc2ccco2)cc1	0.9	-19.6	0.9	1.5	nt
N#CC(C#N)=C(Nc1ccc(F)cc1)SCc1cccc(Br)c1	13.8*	-28.9	2.5	11.2	2.7
CC(C)CCNC(=O)c1ccc(Cl)c(NC(=O)c2ccccc2F)c1	1.1	-33.7	0.6	2.4	nt
O=C(CN(C(=O)CSc1nnc(COc2ccccc2)o1)c1ccc(F)cc1)NC1CCCC1	15.4*	-10.0	0.8	30.7	1.9

Bioassay records deposited in PubChem by several laboratories.
